Assay results taken from the M2OR odorant receptor database.

The compounds below were run against T1, OR2T4 (Homo sapiens) (UniProt Q8NH00). Settings: stereoisomer not certain.
T1 sequence (whole entry): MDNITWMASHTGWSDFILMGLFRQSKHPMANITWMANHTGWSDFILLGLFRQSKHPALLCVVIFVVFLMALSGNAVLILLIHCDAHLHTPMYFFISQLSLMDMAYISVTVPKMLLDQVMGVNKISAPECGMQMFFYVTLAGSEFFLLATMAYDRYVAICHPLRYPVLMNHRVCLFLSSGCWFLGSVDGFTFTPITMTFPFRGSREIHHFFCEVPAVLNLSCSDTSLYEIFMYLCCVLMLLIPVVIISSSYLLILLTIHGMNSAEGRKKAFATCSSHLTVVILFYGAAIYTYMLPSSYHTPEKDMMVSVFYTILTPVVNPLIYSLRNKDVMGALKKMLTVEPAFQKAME
Summary of the method: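 Each receptor–molecule pair is labelled responsive or non-responsive (inactive) according to whether the original authors judged the measured signal statistically different from baseline. The data were taken from the main text and supplementary material of published papers and checked for typos and inconsistencies. Assay methods differed by source, with transient luciferase assays in mammalian cell lines being common.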
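Further: active if original authors judged signal statistically different from baseline.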

Odorant receptor agonist call, inactive:
CCCCCCCCCC(=O)OCC
CC(CC=O)c1ccccc1 (stereo not given)
C=C1CCC2CC1C2(C)C (stereo not given)
CCC(O)CC
CCCCCCC(=O)[O-].[H+]
